Active and inactive are the calls of the source. No cut-off for these calls is given here.
Tests used:
[1] = biological target: Elongation factor 2 (Homo sapiens) (UniProt P13639); test: Inhibition of eEF2-mediated tRNA translocation assessed as inhibition of phenylalanyl puromycin formation
Procedure, shortened: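 Set up as eEF1A binding assay but with GTP; 5 min at 37°C, compound added to 200 μM final, 5 min at room temperature, then eEF2, puromycin and GTP added; 10 min at 37°C; ethyl acetate-extractable phenylalanyl-puromycin counted by scintillation.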

MDA-MB-231 = test: Anticancer activity against human MDA-MB-231 cells after 24 hrs by [3H]thymidine incorporation assay; format: functional, cell-based
Saccharomyces cerevisiae [2] = test: Antimicrobial activity against Saccharomyces cerevisiae BY724 expressing ribosomal protein cyh2 and harboring mutation in rpl28; format: functional, organism-based
Procedure, shortened: (§1)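 Four isogenic S. cerevisiae strain pairs, each differing only by presence or absence of cyh2, exposed to varying compound concentrations; growth read by optical density; IC50 derived per strain, resistance as ratio between paired strains.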

Saccharomyces cerevisiae [3] = test: Antimicrobial activity against Saccharomyces cerevisiae JB281; format: functional, organism-based; procedure, shortened: as §1
Saccharomyces cerevisiae [4] = test: Fold resistance, ratio of IC50 for Saccharomyces cerevisiae BY740 expressing ribosomal protein cyh2 and harboring mutation in rpl28 to IC50 for Saccharomyces cerevisiae […]; format: functional; procedure, shortened: as §1
Saccharomyces cerevisiae [5] = test: Antimicrobial activity against Saccharomyces cerevisiae J47alpha; format: functional, organism-based; procedure, shortened: as §1
[6] = Inhibition of elF4A-mediated renilla luciferase translational activity at 200 to 2000 nM in presence of HCV IRES element
[7] = biological target: Elongation factor 2 (Homo sapiens) (UniProt P13639); test: Inhibition of eEF2-mediated tRNA translocation assessed as induction of dipeptide accumulation by TLC
Saccharomyces cerevisiae [8] = test: Fold resistance, ratio of IC50 for Saccharomyces cerevisiae BY686 expressing ribosomal protein cyh2 and harboring mutation in rpl28 to IC50 Saccharomyces cerevisiae JB503; format: functional; procedure, shortened: as §1
Jurkat = test: Antiproliferative activity against human Jurkat cells assessed as incorporation of [3H]thymidine in nuclear DNA at 2.5 uM after 24 hrs by scintillation counting; format: functional, cell-based
Procedure, shortened: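 Each of three tumour cell lines incubated with compound at 2.5 μM for 24 h, then [³H]thymidine added to monitor DNA synthesis; initial proliferation screen.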

BT-474 = test: Anticancer activity against human BT474 cells after 24 hrs by [3H]thymidine incorporation assay; format: functional, cell-based
Saccharomyces cerevisiae [9] = test: Antimicrobial activity against Saccharomyces cerevisiae BY686 expressing ribosomal protein cyh2 and harboring mutation in rpl28; format: functional, organism-based; procedure, shortened: as §1
[10] = Inhibition of elF4A-mediated renilla luciferase translational activity at 0.02 to 5 uM in presence of CrPV IRES element

## C/C(=C\[C@H](C)C(=O)C[C@H](O)CC1CC(=O)NC(=O)C1)[C@@H]1OC(=O)/C=C/CC/C=C/C=C\[C@@H]1C [LACTIMIDOMYCIN]
[1]
  inhibition: Active
MDA-MB-231
  Activity: Active
Saccharomyces cerevisiae [2]
  IC50: 6530 nM
Saccharomyces cerevisiae [3]
  IC50: 59 nM
Saccharomyces cerevisiae [4]
  Ratio IC50: 20.5
Saccharomyces cerevisiae [5]
  IC50: 4.6 nM
[6]
  inhibition: Active
[7]
  inhibition: Active
Saccharomyces cerevisiae [8]
  Ratio IC50: 10.3
Jurkat
  Activity: inactive
BT-474
  Activity: Active
Saccharomyces cerevisiae [9]
  IC50: 596 nM
[10]
  inhibition: Active

From ChEMBL document CHEMBL1221230, “Inhibition of eukaryotic translation elongation by cycloheximide and lactimidomycin” (Nat Chem Biol, 2010)
